In ChEMBL document CHEMBL1123270, “10-Acetyl-10-hydroxyxantho[2,3-f]tetralin 8-glycosides as angular chromophore analogues of anthracyclines: synthesis, redox properties, microsomal oxygen consumption, and antileukemic evaluation” (1986):
Converted amounts (≈) assume the structure as drawn.

Key:
Rattus norvegicus = test: […] percent activity of doxorubicin was determined as augmentation of normal oxygen uptake by fresh rat liver microsomes used as measure of redox activity; type: functional; design: concentration or dose not given beside the values
L1210 = test: Antileukemic cytotoxicity was evaluated for the compound against L1210 leukemia; type: functional; details: Mus musculus, read-out: ID50 (the source's name)
How it was run: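 L1210 cells grown in McCoy's 5A with glutamine, HCO3-, antibiotics and 10% heat-inactivated horse serum, 37 °C, humidified 95:5 air/CO2. Seeded at 10^5 cells/mL; drug added at 10, 1, 0.1 or 0.01 μg/mL final. Cell concentration counted by Coulter Counter after 72 h; ID50 taken as concentration giving 50% growth inhibition.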

CC(=O)[C@@H]1Cc2c(c(O)cc3c(=O)c4ccccc4oc23)[C@@H](OC2C[C@@H](N)[C@@H](O)C(C)O2)C1 (some centres not stated)
Activity (Rattus norvegicus): 10% | IC50 (L1210): 8 µg/mL (≈ 17.6 µM)

CC(=O)[C@@H]1Cc2c(c(O)cc3c(=O)c4ccccc4oc23)[C@@H](OC2C[C@@H](NC(=O)C(F)(F)F)[C@@H](OC(=O)c3ccc([N+](=O)[O-])cc3)C(C)O2)C1 (some centres not stated)
Activity (Rattus norvegicus): 6% | IC50 (L1210): 10 µg/mL (≈ 14.3 µM)

CC(=O)OCC1OC(O[C@H]2C[C@H](C(C)=O)Cc3c2c(O)cc2c(=O)c4ccccc4oc32)[C@@H](NC(=O)C(F)(F)F)C(OC(C)=O)[C@H]1OC(C)=O (some centres not stated)
Activity (Rattus norvegicus): 4% | IC50 (L1210): > 10 µg/mL

CC(=O)[C@@H]1Cc2c(c(O)cc3c(=O)c4ccccc4oc23)[C@@H](OC2C[C@@H](NC(=O)C(F)(F)F)[C@@H](O)C(C)O2)C1 (some centres not stated)
Activity (Rattus norvegicus): 6% | IC50 (L1210): 10 µg/mL (≈ 18.2 µM)

CC(=O)[C@]1(O)Cc2c(c(O)cc3c(=O)c4ccccc4oc23)[C@@H](OC2C[C@@H](NC(=O)C(F)(F)F)[C@@H](O)C(C)O2)C1 (some centres not stated)
Activity (Rattus norvegicus): 3% | IC50 (L1210): > 10 µg/mL

CC(=O)[C@]1(O)Cc2c(c(O)cc3c(=O)c4ccccc4oc23)[C@@H](OC2C[C@@H](NC(=O)C(F)(F)F)[C@@H](OC(=O)c3ccc([N+](=O)[O-])cc3)C(C)O2)C1 (some centres not stated)
Activity (Rattus norvegicus): 10% | IC50 (L1210): 8 µg/mL (≈ 11.2 µM)
